Data set [1] in a line: Cytotoxicity against C57/BL6 mouse primary BMDM assessed as cell viability at 5 uM after 2 days in presence of M-CSF by MTT assay relative to control. The data set is classed as toxicity. Particulars: primary bone marrow-derived macrophages (BMDM), read-out: Activity. The gist of the method:
(§1)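 Primary BMMs were obtained by flushing femur and tibia marrow of 4-week-old male C57BL/6 mice, culturing it overnight, then expanding the non-adherent cells with 30 ng/mL M-CSF to 90% confluence. They were seeded at 3×10^3 cells/well in full α-MEM with 30 ng/mL M-CSF. Next day, compound was added in triplicate for two days. MTT (5 mg/mL) was added for 2 h at 37°C, crystals were dissolved in DMSO, and OD was read at 570 nm. Viability is relative to untreated control (100%).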
On the technique in general: Formazan colour is commonly taken as a measure of viable cells.

Data set [2] is described as follows: (§2) Inhibition of RANKL/M-CSF-induced osteoclastogenesis in C57/BL6 mouse primary BMDM assessed as reduction in TRAP activity using pNPP as substrate after 2 days by colorimetric assay. It is filed as functional. The gist of the method:
(§3)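 BMMs at 3×10^3 cells/well exposed to 30 ng/mL M-CSF plus 50 ng/mL RANKL with compound in triplicate for two days. PBS-washed cells lysed 15 min at 37°C; lysate incubated 45 min with p-NPP in presence of disodium tartrate, stopped with NaOH, OD read at 405 nm, normalized to BCA protein; inhibition relative to control.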

Data set [3] is described as follows: Induction of C57/BL6 mouse primary BMDM proliferation assessed at 5 uM after 2 days by MTT assay relative to control. Particulars: 48 h. An outline of the steps:
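BMMs from femur/tibia marrow of 4-week-old male C57BL/6 mice, expanded in α-MEM/10% FBS with 30 ng/mL M-CSF. Seeded at 3×10^3 cells/well, treated next day in triplicate for two days with M-CSF present. MTT (5 mg/mL stock) for 2 h at 37°C, crystals dissolved in DMSO, OD 570 nm; viability relative to untreated control.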

Data set [4] relates to BMDM. Nature of the data set: Inhibition of RANKL/M-CSF-induced osteoclastogenesis in C57/BL6 mouse primary BMDM assessed reduction in TRAP-positive multinucleated cells at 5 uM after 5 days. It is filed as functional. An outline of the steps: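 Mouse C57BL/6 BMMs were adhered overnight in M-CSF medium, then cultured with 30 ng/mL M-CSF plus 50 ng/mL RANKL and compound for five days, with medium changed every two days. Cells were TRAP-stained with a leukocyte acid phosphatase kit, and TRAP-positive cells with ≥3 nuclei were counted as osteoclasts. Counts are expressed as percent of control, from at least three experiments.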

The species entered for data set [5] is Mus musculus. Nature of the data set: Inhibition of RANK/RANKL/NFATc1 signalling pathway in M-CSF-stimulated C57/BL6 mouse primary BMDM assessed as reduction in MMP9 mRNA level at 5 uM by qRT-PCR analysis. The gist of the method:
(§4)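 BMMs treated with M-CSF and/or RANKL alone or with 5 µM compound; mRNA for NFATc1, c-fos, TRAP, MMP-9 and cathepsin K measured by SYBR Green qRT-PCR, normalized to β-actin, expressed as fold change versus control cells; mean ± S.D. of triplicate measurements per cDNA sample.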

For data set [6], the species on record is Mus musculus. The data set can be described thus: Inhibition of RANK/RANKL/NFATc1 signalling pathway in M-CSF-stimulated C57/BL6 mouse primary BMDM assessed as reduction in NFATc1 mRNA level at 5 uM by qRT-PCR analysis. An outline of the steps: as §4
(In general: In qPCR the cycle at which signal appears reflects the starting amount.)

For data set [7], the species on record is Mus musculus. The data set can be described thus: Inhibition of RANK/RANKL/NFATc1 signalling pathway in M-CSF-stimulated C57/BL6 mouse primary BMDM assessed as reduction in TRAP mRNA level at 5 uM by qRT-PCR analysis. An outline of the steps:
as §4

For data set [8], the species on record is Mus musculus. Nature of the data set: Cytotoxicity against C57/BL6 mouse MSC assessed as reduction in cell viability at 5 uM after 2 days in presence of M-CSF by MTT assay. It is filed as toxicity. Particulars: 48 h. An outline of the steps: (§5)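 MTT viability in MC3T3-E1 preosteoblasts (ATCC) or C57BL/6-derived mouse MSCs grown in α-MEM with 10% FBS and penicillin/streptomycin at 37°C, 5% CO2. Compound at indicated concentrations for 2 days, then MTT read. Viability expressed relative to control, mean ± SD of triplicates.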

The species entered for data set [9] is Mus musculus. Nature of the data set: Inhibition of RANK/RANKL/NFATc1 signalling pathway in M-CSF-stimulated C57/BL6 mouse primary BMDM assessed as reduction in c-FOS mRNA level at 5 uM by qRT-PCR analysis. An outline of the steps:
as §4

Data set [10] relates to BMDM. Nature of the data set: Inhibition of RANKL/M-CSF-induced bone resorption of osteoclast in C57/BL6 mouse primary BMDM cultured on bovine femur bone slices assessed as reduction in bone resorption area at 5 uM after 5 days by toluidine blue staining based microscopy. It is filed as functional. The gist of the method: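 BMMs seeded on bovine femur bone slices; next day induced with 30 ng/mL M-CSF plus 50 ng/mL RANKL with compound for five days, medium changed every two days. Cells fixed in 2.5% glutaraldehyde, slices stained with 0.5% toluidine blue, imaged at 200×; pit area from three random fields per slice, expressed as % of control.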

Data set [11] is filed under the species Mus musculus. The data set can be described thus: Cytotoxicity against C57/BL6 mouse primary BMDM assessed as cell viability at 7.5 uM after 2 days in presence of M-CSF by MTT assay. It is filed as toxicity. The conditions noted are these: 48 h. An outline of the steps:
as §1

Data set [12] concerns BMDM. Described as §2. It is filed as functional. The gist of the method:
as §3

The species entered for data set [13] is Mus musculus. Nature of the data set: Cytotoxicity against mouse MC3T3-E1 cells assessed as reduction in cell viability at 5 uM after 2 days in presence of M-CSF by MTT assay. It is filed as toxicity, cell-based. Particulars: mc3t3-e1, 48 h. An outline of the steps:
as §5

The species entered for data set [14] is Mus musculus. Nature of the data set: Inhibition of RANK/RANKL/NFATc1 signalling pathway in M-CSF-stimulated C57/BL6 mouse primary BMDM assessed as reduction in cathepsin K mRNA level at 5 uM by qRT-PCR analysis. The gist of the method: as §4

SMILES strings stand for the structures. The source made the active and inactive calls. No cut-off for these calls is given here.

As to `CC(=O)Oc1cccc2c1C(=O)c1c(OC(C)=O)cc(C(=O)Nc3ccccc3)cc1C2=O`, the viability at 48 h, 5 µM in data set [1] worked out at 28%.

As for `CC(=O)Oc1cccc2c1C(=O)c1c(OC(C)=O)cc(C(=O)Nc3ccc(C(F)(F)F)cc3)cc1C2=O`, in data set [1], the viability at 48 h, 5 µM was 51%.

Regarding `CC(=O)Oc1cccc2c1C(=O)c1c(OC(C)=O)cc(C(=O)N3CCC(C)CC3)cc1C2=O`, in [1], the viability at 48 h, 5 µM turned out to be 8%.

Take `CC(=O)Oc1cccc2c1C(=O)c1c(OC(C)=O)cc(C(=O)Nc3ccc(C(F)(F)F)cn3)cc1C2=O`: in [1], the viability at 48 h, 5 µM was found to be 35%.

For `O=C1c2cccc(O)c2C(=O)c2c(O)cc(C(=O)N3CCC(CO)CC3)cc21`, in data set [1], the viability at 48 h, 5 µM was 79%. Also, the “inhibition (INH)” value in [2] is 85%.

As to `O=C(O)c1cc(O)c2c(c1)C(=O)c1cccc(O)c1C2=O` [RHEIN], the viability at 48 h, 5 µM in data set [1] is 97%. Also, the “inhibition (INH)” value in data set [2] was found to be 47%. Further, the Activity result in [3] was “Non-Toxic”.

Consider `O=C(Nc1ccc(C(F)(F)F)cc1)c1cc(O)c2c(c1)C(=O)c1cccc(O)c1C2=O`, for which the viability at 48 h, 5 µM in [1] came out at 57%.

Regarding `O=C(Nc1ccc(C(F)(F)F)cn1)c1cc(O)c2c(c1)C(=O)c1cccc(O)c1C2=O`, the viability at 48 h, 5 µM in data set [1] worked out at 49%.

Turning to `O=C(NCCN1CCOCC1)c1cc(O)c2c(c1)C(=O)c1cccc(O)c1C2=O`, the viability at 48 h, 5 µM in data set [1] stood at 15%.

Turning to `CC(=O)Oc1cccc2c1C(=O)c1c(OC(C)=O)cc(C(=O)Nc3ccc(C)cc3)cc1C2=O`, in data set [1], the viability at 48 h, 5 µM worked out at 28%.

With `Cc1cc(O)c2c(c1)C(=O)c1cc(O)cc(O)c1C2=O` [EMODIN], the viability at 48 h, 5 µM in data set [1] came to 109%. Also, the inhibition entry in data set [4] was “Active”. Also, the “inhibition (INH)” value in [2] is 45%. Further, the Activity result in [3] was “Non-Toxic”.

In the case of `Cc1ccc(NC(=O)c2cc(O)c3c(c2)C(=O)c2cccc(O)c2C3=O)cc1`, the viability at 48 h, 5 µM in data set [1] amounted to 62%.

As for `O=C(Nc1ccc(C(F)(F)F)cc1Cl)c1cc(O)c2c(c1)C(=O)c1cccc(O)c1C2=O`, the viability at 48 h, 5 µM in data set [1] amounted to 17%.

On to `O=C(Nc1ccccc1)c1cc(O)c2c(c1)C(=O)c1cccc(O)c1C2=O`, for which, in [1], the viability at 48 h, 5 µM came out at 53%.

`CC(=O)Oc1cccc2c1C(=O)c1c(OC(C)=O)cc(C(=O)Nc3ccc(C)c(Cl)c3)cc1C2=O`: the viability at 48 h, 5 µM in [1] worked out at 75%. In addition, in data set [2], the “inhibition (INH)” value was 0%.

For the compound `CC1CCN(C(=O)c2cc(O)c3c(c2)C(=O)c2cccc(O)c2C3=O)CC1`, in data set [1], the viability at 48 h, 5 µM is 103%. Moreover, the “inhibition (INH)” value in data set [2] was determined as 0%.

Consider `CC(C)(O)C1CCN(C(=O)c2cc(O)c3c(c2)C(=O)c2cccc(O)c2C3=O)CC1`, for which, in [1], the viability at 48 h, 5 µM worked out at 92%. For the same compound, in [2], the “inhibition (INH)” value came to 65%.

As to `CN1CCN(C(=O)c2cc(O)c3c(c2)C(=O)c2cccc(O)c2C3=O)CC1`, the viability at 48 h, 5 µM in data set [1] was found to be 122%. For the same compound, the “inhibition (INH)” value in data set [2] amounted to 0%.

Consider `CCN1CCN(C(=O)c2cc(O)c3c(c2)C(=O)c2cccc(O)c2C3=O)CC1`, for which, in data set [1], the viability at 48 h, 5 µM was 24%.

On to `CC(=O)Oc1cccc2c1C(=O)c1c(OC(C)=O)cc(C(=O)Nc3cc(C(F)(F)F)ccn3)cc1C2=O`, for which the viability at 48 h, 5 µM in [1] stood at 37%.

Consider `CC(=O)Oc1cccc2c1C(=O)c1c(OC(C)=O)cc(C(=O)Nc3ccc(C(F)(F)F)cc3Cl)cc1C2=O`, for which the viability at 48 h, 5 µM in data set [1] came out at 17%.

In the case of `O=C1c2cccc(O)c2C(=O)c2c(O)cc(C(=O)N3CCC(N4CCOCC4)CC3)cc21`, the inhibition result in data set [5], in [6], in data set [7], in data set [9], in data set [10] and in [4] was “Active” in each case. Further, the inhibition result in [14] was “Active”. For the same compound, the viability at 48 h, 5 µM in data set [1] turned out to be 92%. The Activity result in [8], in data set [11] and in data set [13] was “Non-Toxic” each time. Besides, the “inhibition (INH)” value in [2] is reported as 98%. The inhibition result in [12] is “Dose-dependent effect”.

The record behind these values is ChEMBL document CHEMBL3870319, “Synthesis and biological evaluation of rhein amides as inhibitors of osteoclast differentiation and bone resorption” (Eur J Med Chem, 2016).
